In brackets after ≈: the same amount, converted by molar mass.
Legend:
Type in all cases: functional
Pseudomonas aeruginosa [1] = assay: Antibacterial activity against IMP-4 producing Pseudomonas aeruginosa isolate 209321 after 18 hrs by CLSI broth microdilution method; conditions: isolate 209321, 18 h
Pseudomonas aeruginosa [2] = assay: Antibacterial activity against IMP-4 producing Pseudomonas aeruginosa isolate 209471 after 18 hrs in presence of BPL by CLSI broth microdilution method; conditions: isolate 209471, 18 h
Summary of the method: (§1)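 CLSI broth microdilution against clinical isolates (ESBL E. coli, KPC-2 MDR K. pneumoniae, IMP-4 MDR P. aeruginosa; five per species). Iron limitation: Mueller-Hinton broth supplemented with 16 mg/liter 2,2'-bipyridyl to complex iron and induce iron uptake systems. Read-out: MIC.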

Escherichia coli [3] = assay: Antibacterial activity against Escherichia coli isolate 210737 after 18 hrs in presence of BPL by CLSI broth microdilution method; conditions: isolate 210737, 18 h; summary of the method: as §1
Escherichia coli [4] = assay: Antibacterial activity against extended-spectrum beta-lactamase producing Escherichia coli isolate 212648 after 18 hrs by CLSI broth microdilution method; conditions: isolate 212648, 18 h
Klebsiella pneumoniae [5] = assay: Selectivity index, ratio of MIC for against KPC-2 producing Klebsiella pneumoniae isolate 212229 to MIC for against KPC-2 producing Klebsiella pneumoniae isolate 212229 in presence of BPL
Klebsiella pneumoniae [6] = assay: Antibacterial activity against KPC-2 producing Klebsiella pneumoniae isolate 212229 after 18 hrs by CLSI broth microdilution method; conditions: isolate 212229, 18 h
Klebsiella pneumoniae [7] = assay: Antibacterial activity against KPC-2 producing Klebsiella pneumoniae isolate 212423 after 18 hrs by CLSI broth microdilution method; conditions: isolate 212423, 18 h
Escherichia coli [8] = assay: Antibacterial activity against extended-spectrum beta-lactamase producing Escherichia coli isolate 208687 after 18 hrs in presence of BPL by CLSI broth microdilution method; conditions: isolate 208687, 18 h; summary of the method: as §1
Escherichia coli [9] = assay: Antibacterial activity against extended-spectrum beta-lactamase producing Escherichia coli isolate 209285 after 18 hrs by CLSI broth microdilution method; conditions: isolate 209285, 18 h
Pseudomonas aeruginosa [10] = assay: Antibacterial activity against IMP-4 producing Pseudomonas aeruginosa isolate 207272 after 18 hrs in presence of BPL by CLSI broth microdilution method; conditions: isolate 207272, 18 h; summary of the method: as §1
Klebsiella pneumoniae [11] = assay: Antibacterial activity against KPC-2 producing Klebsiella pneumoniae isolate 209735 after 18 hrs by CLSI broth microdilution method; conditions: isolate 209735, 18 h
Klebsiella pneumoniae [12] = assay: Selectivity index, ratio of MIC for against KPC-2 producing Klebsiella pneumoniae isolate 209632 to MIC for against KPC-2 producing Klebsiella pneumoniae isolate 209632 in presence of BPL
Klebsiella pneumoniae [13] = assay: Selectivity index, ratio of MIC for against KPC-2 producing Klebsiella pneumoniae isolate 209735 to MIC for against KPC-2 producing Klebsiella pneumoniae isolate 209735 in presence of BPL
Klebsiella pneumoniae [14] = assay: Selectivity index, ratio of MIC for against KPC-2 producing Klebsiella pneumoniae isolate 212232 to MIC for against KPC-2 producing Klebsiella pneumoniae isolate 212232 in presence of BPL
Escherichia coli [15] = assay: Antibacterial activity against extended-spectrum beta-lactamase producing Escherichia coli isolate 106342 after 18 hrs by CLSI broth microdilution method; conditions: isolate 106342, 18 h
Escherichia coli [16] = assay: Selectivity index, ratio of MIC for against extended-spectrum beta-lactamase producing Escherichia coli isolate 209285 to MIC for extended-spectrum beta-lactamase producing Escherichia coli isolate 209285 in presence of BPL
Klebsiella pneumoniae [17] = assay: Antibacterial activity against KPC-2 producing Klebsiella pneumoniae isolate 212232 after 18 hrs in presence of BPL by CLSI broth microdilution method; conditions: isolate 212232, 18 h; summary of the method: as §1
Escherichia coli [18] = assay: Antibacterial activity against extended-spectrum beta-lactamase producing Escherichia coli isolate 106342 after 18 hrs in presence of BPL by CLSI broth microdilution method; conditions: isolate 106342, 18 h; summary of the method: as §1
Escherichia coli [19] = assay: Antibacterial activity against Escherichia coli isolate 210737 after 18 hrs by CLSI broth microdilution method; conditions: isolate 210737, 18 h
Escherichia coli [20] = assay: Selectivity index, ratio of MIC for against extended-spectrum beta-lactamase producing Escherichia coli isolate 208687 to MIC for extended-spectrum beta-lactamase producing Escherichia coli isolate 208687 in presence of BPL
Klebsiella pneumoniae [21] = assay: Antibacterial activity against KPC-2 producing Klebsiella pneumoniae isolate 209632 after 18 hrs by CLSI broth microdilution method; conditions: isolate 209632, 18 h
Escherichia coli [22] = assay: Selectivity index, ratio of MIC for against extended-spectrum beta-lactamase producing Escherichia coli isolate 106342 to MIC for extended-spectrum beta-lactamase producing Escherichia coli isolate 106342 in presence of BPL
Pseudomonas aeruginosa [23] = assay: Selectivity index, ratio of MIC for against IMP-4 producing Pseudomonas aeruginosa isolate 208247 to MIC for against IMP-4 producing Pseudomonas aeruginosa isolate 208247 in presence of BPL
Escherichia coli [24] = assay: Selectivity index, ratio of MIC for against Escherichia coli isolate 210737 to MIC for Escherichia coli isolate 210737 in presence of BPL
Klebsiella pneumoniae [25] = assay: Antibacterial activity against KPC-2 producing Klebsiella pneumoniae isolate 212229 after 18 hrs in presence of BPL by CLSI broth microdilution method; conditions: isolate 212229, 18 h; summary of the method: as §1
Klebsiella pneumoniae [26] = assay: Antibacterial activity against KPC-2 producing Klebsiella pneumoniae isolate 212423 after 18 hrs in presence of BPL by CLSI broth microdilution method; conditions: isolate 212423, 18 h; summary of the method: as §1
Klebsiella pneumoniae [27] = assay: Antibacterial activity against KPC-2 producing Klebsiella pneumoniae isolate 209632 after 18 hrs in presence of BPL by CLSI broth microdilution method; conditions: isolate 209632, 18 h; summary of the method: as §1
Pseudomonas aeruginosa [28] = assay: Antibacterial activity against IMP-4 producing Pseudomonas aeruginosa isolate 212886 after 18 hrs by CLSI broth microdilution method; conditions: isolate 212886, 18 h
Escherichia coli [29] = assay: Antibacterial activity against extended-spectrum beta-lactamase producing Escherichia coli isolate 212648 after 18 hrs in presence of BPL by CLSI broth microdilution method; conditions: isolate 212648, 18 h; summary of the method: as §1
Escherichia coli [30] = assay: Antibacterial activity against extended-spectrum beta-lactamase producing Escherichia coli isolate 209285 after 18 hrs in presence of BPL by CLSI broth microdilution method; conditions: isolate 209285, 18 h; summary of the method: as §1
Pseudomonas aeruginosa [31] = assay: Antibacterial activity against IMP-4 producing Pseudomonas aeruginosa isolate 208247 after 18 hrs in presence of BPL by CLSI broth microdilution method; conditions: isolate 208247, 18 h; summary of the method: as §1
Pseudomonas aeruginosa [32] = assay: Selectivity index, ratio of MIC for against IMP-4 producing Pseudomonas aeruginosa isolate 212886 to MIC for against IMP-4 producing Pseudomonas aeruginosa isolate 212886 in presence of BPL
Pseudomonas aeruginosa [33] = assay: Antibacterial activity against IMP-4 producing Pseudomonas aeruginosa isolate 212886 after 18 hrs in presence of BPL by CLSI broth microdilution method; conditions: isolate 212886, 18 h; summary of the method: as §1
Pseudomonas aeruginosa [34] = assay: Selectivity index, ratio of MIC for against IMP-4 producing Pseudomonas aeruginosa isolate 209471 to MIC for against IMP-4 producing Pseudomonas aeruginosa isolate 209471 in presence of BPL
Klebsiella pneumoniae [35] = assay: Antibacterial activity against KPC-2 producing Klebsiella pneumoniae isolate 209735 after 18 hrs in presence of BPL by CLSI broth microdilution method; conditions: isolate 209735, 18 h; summary of the method: as §1
Klebsiella pneumoniae [36] = assay: Antibacterial activity against KPC-2 producing Klebsiella pneumoniae isolate 212232 after 18 hrs by CLSI broth microdilution method; conditions: isolate 212232, 18 h
Pseudomonas aeruginosa [37] = assay: Selectivity index, ratio of MIC for against IMP-4 producing Pseudomonas aeruginosa isolate 207272 to MIC for against IMP-4 producing Pseudomonas aeruginosa isolate 207272 in presence of BPL
Pseudomonas aeruginosa [38] = assay: Antibacterial activity against IMP-4 producing Pseudomonas aeruginosa isolate 207272 after 18 hrs by CLSI broth microdilution method; conditions: isolate 207272, 18 h
Klebsiella pneumoniae [39] = assay: Selectivity index, ratio of MIC for against KPC-2 producing Klebsiella pneumoniae isolate 212423 to MIC for against KPC-2 producing Klebsiella pneumoniae isolate 212423 in presence of BPL
Pseudomonas aeruginosa [40] = assay: Antibacterial activity against IMP-4 producing Pseudomonas aeruginosa isolate 209321 after 18 hrs in presence of BPL by CLSI broth microdilution method; conditions: isolate 209321, 18 h; summary of the method: as §1
Pseudomonas aeruginosa [41] = assay: Selectivity index, ratio of MIC for against IMP-4 producing Pseudomonas aeruginosa isolate 209321 to MIC for against IMP-4 producing Pseudomonas aeruginosa isolate 209321 in presence of BPL
Escherichia coli [42] = assay: Selectivity index, ratio of MIC for against extended-spectrum beta-lactamase producing Escherichia coli isolate 212648 to MIC for extended-spectrum beta-lactamase producing Escherichia coli isolate 212648 in presence of BPL
Pseudomonas aeruginosa [43] = assay: Antibacterial activity against IMP-4 producing Pseudomonas aeruginosa isolate 209471 after 18 hrs by CLSI broth microdilution method; conditions: isolate 209471, 18 h
Escherichia coli [44] = assay: Antibacterial activity against extended-spectrum beta-lactamase producing Escherichia coli isolate 208687 after 18 hrs by CLSI broth microdilution method; conditions: isolate 208687, 18 h
Pseudomonas aeruginosa [45] = assay: Antibacterial activity against IMP-4 producing Pseudomonas aeruginosa isolate 208247 after 18 hrs by CLSI broth microdilution method; conditions: isolate 208247, 18 h

MIC (Pseudomonas aeruginosa [1]): 64 µg/mL (≈ 96.9 µM)
MIC (Pseudomonas aeruginosa [2]): 32 µg/mL
MIC (Escherichia coli [3]): 0.25 µg/mL
MIC (Escherichia coli [4]): 0.5 µg/mL (≈ 0.757 µM)
MIC (Klebsiella pneumoniae [6]): 1 µg/mL (≈ 1.51 µM)
MIC (Klebsiella pneumoniae [7]): 1 µg/mL (≈ 1.51 µM)
MIC (Escherichia coli [8]): 0.125 µg/mL
MIC (Escherichia coli [9]): 4 µg/mL (≈ 6.05 µM)
MIC (Pseudomonas aeruginosa [10]): 64 µg/mL
MIC (Klebsiella pneumoniae [11]): 1 µg/mL (≈ 1.51 µM)
MIC (Escherichia coli [15]): 1 µg/mL (≈ 1.51 µM)
MIC (Klebsiella pneumoniae [17]): 0.25 µg/mL
MIC (Escherichia coli [18]): 0.5 µg/mL
MIC (Escherichia coli [19]): 0.5 µg/mL (≈ 0.757 µM)
MIC (Klebsiella pneumoniae [21]): 1 µg/mL (≈ 1.51 µM)
MIC (Klebsiella pneumoniae [25]): 0.5 µg/mL
MIC (Klebsiella pneumoniae [26]): 0.5 µg/mL
MIC (Klebsiella pneumoniae [27]): 0.25 µg/mL
MIC (Pseudomonas aeruginosa [28]): > 64 µg/mL
MIC (Escherichia coli [29]): 0.25 µg/mL
MIC (Escherichia coli [30]): 1 µg/mL
MIC (Pseudomonas aeruginosa [31]): > 64 µg/mL
MIC (Pseudomonas aeruginosa [33]): 16 µg/mL
MIC (Klebsiella pneumoniae [35]): 0.5 µg/mL
MIC (Klebsiella pneumoniae [36]): 2 µg/mL (≈ 3.03 µM)
MIC (Pseudomonas aeruginosa [38]): 64 µg/mL (≈ 96.9 µM)
MIC (Pseudomonas aeruginosa [40]): 64 µg/mL
MIC (Pseudomonas aeruginosa [43]): 32 µg/mL (≈ 48.4 µM)
MIC (Escherichia coli [44]): 2 µg/mL (≈ 3.03 µM)
MIC (Pseudomonas aeruginosa [45]): > 64 µg/mL
SMILES: Cc1nnc(SC[C@@H]2[C@H](NC(=O)/C(=N\OC(c3cc(=O)c(O)cn3O)C(C)C)c3csc(N)n3)C(=O)N2S(=O)(=O)O)s1 (stereo not given in full)
Selectivity Index (Klebsiella pneumoniae [5]): 2
Selectivity Index (Klebsiella pneumoniae [12]): 4
Selectivity Index (Klebsiella pneumoniae [13]): 2
Selectivity Index (Klebsiella pneumoniae [14]): 8
Selectivity Index (Escherichia coli [16]): 4
Selectivity Index (Escherichia coli [20]): 16
Selectivity Index (Escherichia coli [22]): 2
Selectivity Index (Pseudomonas aeruginosa [23]): 1 - 4
Selectivity Index (Escherichia coli [24]): 2
Selectivity Index (Pseudomonas aeruginosa [32]): >4
Selectivity Index (Pseudomonas aeruginosa [34]): 1
Selectivity Index (Pseudomonas aeruginosa [37]): 1
Selectivity Index (Klebsiella pneumoniae [39]): 2
Selectivity Index (Pseudomonas aeruginosa [41]): 1
Selectivity Index (Escherichia coli [42]): 2
